Where no end group is shown, it is not given here.

Test [1] deals with T1, LRG1 (Homo sapiens, UniProt P02750).
T1 sequence (P02750 36-347): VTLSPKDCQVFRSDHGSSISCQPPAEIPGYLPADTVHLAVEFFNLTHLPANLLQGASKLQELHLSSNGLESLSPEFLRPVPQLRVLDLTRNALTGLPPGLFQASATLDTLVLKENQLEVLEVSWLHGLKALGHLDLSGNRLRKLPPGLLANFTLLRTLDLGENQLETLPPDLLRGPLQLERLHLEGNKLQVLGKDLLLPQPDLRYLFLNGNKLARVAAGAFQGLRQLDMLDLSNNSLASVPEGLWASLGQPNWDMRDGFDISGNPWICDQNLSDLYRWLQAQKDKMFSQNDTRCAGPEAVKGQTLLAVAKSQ
As to the kind of experiment: LRG1 degradation in HK-2 cells. The conditions noted are these: various concentrations, Western blot (Fig. S9). The class given is cell-based. In a few lines:
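HK-2 cells were seeded at 3 × 10^5 cells per well. After adherence, they were serum-starved 6 h, then treated with test compound at varying concentrations for 12 h. Harvested protein went to Western blot, with LRG1 normalised to GAPDH as internal control.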
On the technique in general: Immunoblotting shows a protein as a band on a membrane.

Test [2] concerns HK-2 cells. As to the kind of experiment: Cellular uptake by flow cytometry and confocal microscopy. The class given is cell-based, human. As to conditions: 10 µM, 1-h and 4-h incubation, flow cytometry, n = 3. The method in brief:
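HK-2 cells in DMEM with 10% FBS at 37 °C and 5% CO2, seeded at 3 × 10^5 cells per well. After adherence, they got medium with 10 µM Cy5-labelled test peptide or control peptide, some with TGF-β, for 1 h or 4 h. Flow cytometry quantified uptake (n = 3). For confocal imaging, the same treatment was followed by fixation and Hoechst 33342 nuclear stain.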

With `Nc1cccc2c1CN(C1CCC(=O)NC1=O)C2=O` (centres unmarked) [lenalidomide, Lenalidomide], the “LRG1 degradation by the constituents (control degradation experiments)” value in test [1] is “none of these treatments led to LRG1 degradation”.

“ET-Cy5: ET peptide labeled with cyanine dye Cy5 (ESYSAKHRIMLT; also: Cy5 label, position not given here)”: the “uptake by HK-2 cells compared with control peptide” value in test [2] is on record as “markedly enhanced than MP-Cy5”.

Source of the values: article PMC11378895 (Asian Journal of Pharmaceutical Sciences, 2024).
